The source of these data is ChEMBL document CHEMBL1146144, “Identification of a novel boron-containing antibacterial agent (AN0128) with anti-inflammatory activity, for the potential treatment of cutaneous diseases” (2006).

Each structure is given as a SMILES string. Values after ≈ are worked out from the molar mass of the structure shown.

What all share (format): functional
Test [1] deals with Staphylococcus epidermidis. Kind of test: Antibacterial activity against Staphylococcus epidermidis.
The test system of a further test is Cutibacterium acnes. Kind of test: Antibacterial activity against Propionibacterium acnes.
The test system of another test is Staphylococcus aureus. Kind of test: Antibacterial activity against Staphylococcus aureus.
The subject of another test is Bacillus subtilis. The experiment in a line: Antibacterial activity against Bacillus subtilis.
The subject of the next test is Haemophilus influenzae. Kind of test: Antibacterial activity against Haemophilus influenzae.
Test [2] concerns PBMC. The experiment in a line: Inhibition of LPS-induced TNFalpha release in human PBMC at 10 uM relative to Dexamethasone. The gist of the method:
(§1)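 Test compound at a single concentration of 10. Stimulation: LPS for 24 h (TNF-α, IL-1β), PHA for 24 h (IFN-γ), concanavalin A for 48 h (IL-4). Cytokines released were measured by ELISA. Inhibition is given as percent of untreated control.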

Test [3] has as its system PBMC. The experiment in a line: Inhibition of LPS-induced IL1-beta release in human PBMC at 10 uM […]. In a few lines:
as §1

Test [4] deals with PBMC. The experiment in a line: Inhibition of concanavalin A-induced IL4 release in human PBMC at 10 uM relative to Dexamethasone. The gist of the method:
as §1

The subject of test [5] is PBMC. The experiment in a line: Inhibition of PHA-induced IFN-gamma release in human PBMC at 10 uM relative to Dexamethasone. The gist of the method:
as §1

As to `O=C(OB(c1cccc(Cl)c1)c1cccc(Cl)c1)c1ncccc1O`, the MIC was 8 µg/mL (≈ 21.5 µM) in test [1]; 10 µg/mL (≈ 26.9 µM) in the test on Cutibacterium acnes; no more than 0.125 µg/mL in the test on Staphylococcus aureus; 16 µg/mL (≈ 43 µM) against Bacillus subtilis; 16 µg/mL (≈ 43 µM) with Haemophilus influenzae.

`CC(=O)Oc1cccnc1C(=O)OB(c1ccc(C)c(Cl)c1)c1ccc(C)c(Cl)c1`: the inhibition at 10 µM in the test on PBMC [2] was 101%; with PBMC [3] it was -49%. The MIC in test [1] was 1 µg/mL (≈ 2.26 µM); against Cutibacterium acnes, 1 µg/mL (≈ 2.26 µM); in the test with Staphylococcus aureus, 2 µg/mL (≈ 4.52 µM); in the test with Bacillus subtilis it was 0.5 µg/mL (≈ 1.13 µM); in the test with Haemophilus influenzae, greater than 64 µg/mL.

Regarding `Cc1ccc(B(OC(=O)c2ccc(C(=O)O)cn2)c2ccc(C)c(Cl)c2)cc1Cl`, the inhibition at 10 µM came to 100% in the test with PBMC [2], 9% in the test on PBMC [4], 80% in the test on PBMC [3] and 24% in the test with PBMC [5]. For the same compound, the MIC in test [1] amounted to 8 µg/mL (≈ 18.7 µM); with Cutibacterium acnes it was 3 µg/mL (≈ 7.01 µM); with Staphylococcus aureus it was 0.5 µg/mL (≈ 1.17 µM); against Bacillus subtilis it was 8 µg/mL (≈ 18.7 µM); in the test on Haemophilus influenzae, 8 µg/mL (≈ 18.7 µM).

For the compound `CCOc1ccc(B(OC(=O)c2ncccc2O)c2ccc(OCC)c(Cl)c2)cc1Cl`, the MIC in test [1] was 2 µg/mL (≈ 4.35 µM); in the test on Cutibacterium acnes it was 1 µg/mL (≈ 2.17 µM); with Staphylococcus aureus, 2 µg/mL (≈ 4.35 µM); against Bacillus subtilis, 2 µg/mL (≈ 4.35 µM); in the test with Haemophilus influenzae, greater than 64 µg/mL.

For the compound `O=C(OB(c1cccnc1)c1cccc(Cl)c1)c1ncccc1O`, the results for the MIC (in test [1]; against Staphylococcus aureus; in the test with Haemophilus influenzae) were 32 µg/mL (≈ 94.5 µM), 16 µg/mL (≈ 47.3 µM) and 32 µg/mL (≈ 94.5 µM), respectively.

Regarding `Cc1ccccc1B(OC(=O)c1ncccc1O)c1cccc(Cl)c1`, the MIC in [1] was 8 µg/mL (≈ 22.8 µM); against Cutibacterium acnes, 3 µg/mL (≈ 8.53 µM); against Staphylococcus aureus it was 8 µg/mL (≈ 22.8 µM); against Bacillus subtilis it was 4 µg/mL (≈ 11.4 µM); against Haemophilus influenzae it was greater than 64 µg/mL.

On to `Cc1ccc(B(OC(=O)c2ncccc2N)c2ccc(C)c(Cl)c2)cc1Cl`, for which the MIC is greater than 64 µg/mL in test [1]; 1 µg/mL (≈ 2.51 µM) against Cutibacterium acnes; greater than 64 µg/mL against Staphylococcus aureus; 2 µg/mL (≈ 5.01 µM) with Bacillus subtilis; greater than 64 µg/mL against Haemophilus influenzae.

In the case of `O=C(OB(c1ccc(F)c(Cl)c1)c1ccc(F)c(Cl)c1)c1ncccc1O`, the MIC in [1] amounted to 8 µg/mL (≈ 19.6 µM); in the test on Cutibacterium acnes, 3 µg/mL (≈ 7.35 µM); in the test on Staphylococcus aureus, 1 µg/mL (≈ 2.45 µM); in the test with Bacillus subtilis, 8 µg/mL (≈ 19.6 µM); with Haemophilus influenzae it was 4 µg/mL (≈ 9.8 µM).

As to `CN(C)c1ccc(B(OC(=O)c2ncccc2O)c2ccc(N(C)C)c(Cl)c2)cc1Cl`, the MIC in test [1] was 32 µg/mL (≈ 69.8 µM); in the test on Staphylococcus aureus, 32 µg/mL (≈ 69.8 µM); with Bacillus subtilis, 64 µg/mL (≈ 140 µM); against Haemophilus influenzae, greater than 64 µg/mL.

For the compound `Cc1cc(Cl)ccc1B(OC(=O)c1ncccc1O)c1ccc(Cl)cc1C`, the inhibition at 10 µM in the test with PBMC [2] was found to be 101%; with PBMC [4], 57%; with PBMC [3] it was 103%; in the test on PBMC [5], 15%. The MIC in [1] was determined as 2 µg/mL (≈ 5 µM); in the test with Cutibacterium acnes, 0.3 µg/mL (≈ 0.75 µM); with Staphylococcus aureus it was 4 µg/mL (≈ 10 µM); with Bacillus subtilis it was 0.5 µg/mL (≈ 1.25 µM); with Haemophilus influenzae it was 16 µg/mL (≈ 40 µM).

In the case of `CSc1cccc(B(OC(=O)c2ncccc2O)c2cccc(Cl)c2)c1`, the MIC was 8 µg/mL (≈ 20.9 µM) in test [1]; 3 µg/mL (≈ 7.82 µM) in the test with Cutibacterium acnes; 8 µg/mL (≈ 20.9 µM) in the test with Staphylococcus aureus; 4 µg/mL (≈ 10.4 µM) in the test on Bacillus subtilis; greater than 64 µg/mL with Haemophilus influenzae.

On to `O=C(OB(c1cccc(F)c1)c1cccc(F)c1)c1ncccc1O`, for which the MIC in test [1] was greater than 64 µg/mL; in the test with Cutibacterium acnes, greater than 100 µg/mL; against Staphylococcus aureus it was greater than 64 µg/mL; in the test with Bacillus subtilis it was greater than 64 µg/mL; in the test on Haemophilus influenzae it was greater than 64 µg/mL.

With `O=C(OB(c1ccsc1)c1cccc(Cl)c1)c1ncccc1O`, the MIC in test [1] came to 32 µg/mL (≈ 93.1 µM); against Cutibacterium acnes, 10 µg/mL (≈ 29.1 µM); with Staphylococcus aureus it was 32 µg/mL (≈ 93.1 µM); in the test on Bacillus subtilis, 16 µg/mL (≈ 46.6 µM); in the test on Haemophilus influenzae, 32 µg/mL (≈ 93.1 µM).

As to `O=C(OB(c1ccc(Cl)cc1)c1ccc(Cl)cc1)c1ncccc1O`, the MIC in [1] amounted to 1 µg/mL (≈ 2.69 µM); against Cutibacterium acnes, 1 µg/mL (≈ 2.69 µM); in the test on Staphylococcus aureus, 4 µg/mL (≈ 10.8 µM); against Bacillus subtilis, 1 µg/mL (≈ 2.69 µM); against Haemophilus influenzae, 16 µg/mL (≈ 43 µM).

In the case of `Cc1ccc(B(CCc2ccccc2)OC(=O)c2ncccc2O)cc1Cl`, the MIC was 1 µg/mL (≈ 2.63 µM) in test [1]; 1 µg/mL (≈ 2.63 µM) in the test on Cutibacterium acnes; 0.5 µg/mL (≈ 1.32 µM) against Staphylococcus aureus; 1 µg/mL (≈ 2.63 µM) in the test with Bacillus subtilis; greater than 64 µg/mL against Haemophilus influenzae.

Consider `Cc1ccc(B(OC(=O)c2ncccc2O)c2ccc(C)c(Cl)c2)cc1`, for which the MIC in test [1] is 2 µg/mL (≈ 5.47 µM); in the test on Cutibacterium acnes it was 3 µg/mL (≈ 8.21 µM); against Staphylococcus aureus it was 4 µg/mL (≈ 10.9 µM); in the test on Bacillus subtilis, 2 µg/mL (≈ 5.47 µM); in the test with Haemophilus influenzae, greater than 64 µg/mL.

As for `O=C(OB(c1ccc(Cl)cc1)c1cccnc1)c1ncccc1O`, the figures for the MIC (in test [1]; in the test on Staphylococcus aureus; against Haemophilus influenzae) were 32 µg/mL (≈ 94.5 µM), 64 µg/mL (≈ 189 µM) and 16 µg/mL (≈ 47.3 µM), respectively.

Take `Cc1ccc(B(OC(=O)c2ncccc2O)c2ccc(C)c(Cl)c2)cc1Cl`: the inhibition at 10 µM with PBMC [2] is 100%; with PBMC [4], -21%; in the test with PBMC [3], 99%; in the test on PBMC [5], -20%. The MIC in test [1] is 0.5 µg/mL (≈ 1.25 µM); in the test on Cutibacterium acnes, 0.3 µg/mL (≈ 0.75 µM); against Staphylococcus aureus it was 1 µg/mL (≈ 2.5 µM); against Bacillus subtilis, 1 µg/mL (≈ 2.5 µM); against Haemophilus influenzae, greater than 64 µg/mL.

Consider `O=C(OB(c1ccc(Cl)cc1)c1ccc(Cl)nc1)c1ncccc1O`, for which the MIC (in test [1]; against Staphylococcus aureus; against Haemophilus influenzae) was 32 µg/mL (≈ 85.8 µM) throughout.

Regarding `Cc1ccc(B(OC(=O)c2ncccc2C(=O)O)c2ccc(C)c(Cl)c2)cc1Cl`, the MIC in [1] worked out at 4 µg/mL (≈ 9.34 µM); in the test on Cutibacterium acnes it was 3 µg/mL (≈ 7.01 µM); against Staphylococcus aureus it was 0.125 µg/mL (≈ 0.292 µM); against Bacillus subtilis, 8 µg/mL (≈ 18.7 µM); in the test with Haemophilus influenzae it was 8 µg/mL (≈ 18.7 µM).

With `CC[C@H]1OC(=O)[C@H](C)[C@@H](O[C@H]2C[C@@](C)(OC)[C@@H](O)[C@H](C)O2)[C@H](C)[C@@H](O[C@@H]2O[C@H](C)C[C@H](N(C)C)[C@H]2O)[C@](C)(O)C[C@@H](C)C(=O)[C@H](C)[C@@H](O)[C@]1(C)O` [ERYTHROMYCIN], the inhibition at 10 µM in the test with PBMC [2] is 22%; in the test on PBMC [3] it was -32%. Also, the MIC was 0.15 µg/mL (≈ 0.204 µM) in [1]; 0.1 µg/mL (≈ 0.136 µM) with Cutibacterium acnes; 0.5 µg/mL (≈ 0.681 µM) with Staphylococcus aureus; 0.1 µg/mL (≈ 0.136 µM) against Bacillus subtilis; 4 µg/mL (≈ 5.45 µM) in the test on Haemophilus influenzae.

Regarding `Cc1ccc(B(OC(=O)c2ncccc2C(=O)c2ccccc2)c2ccc(C)c(Cl)c2)cc1Cl`, the MIC in [1] was 32 µg/mL (≈ 65.5 µM); with Cutibacterium acnes, 30 µg/mL (≈ 61.5 µM); with Staphylococcus aureus it was 0.5 µg/mL (≈ 1.02 µM); with Bacillus subtilis, 64 µg/mL (≈ 131 µM); in the test with Haemophilus influenzae, greater than 64 µg/mL.

As for `Cc1ccc(B(OC(=O)c2cc(C(=O)O)ccn2)c2ccc(C)c(Cl)c2)cc1Cl`, the MIC was 4 µg/mL (≈ 9.34 µM) in [1], 3 µg/mL (≈ 7.01 µM) in the test on Cutibacterium acnes and 2 µg/mL (≈ 4.67 µM) with Staphylococcus aureus.

As for `Cc1ccc(B(OC(=O)c2ccccn2)c2ccc(C)c(Cl)c2)cc1Cl`, the MIC is greater than 64 µg/mL in test [1] and 0.5 µg/mL (≈ 1.3 µM) with Staphylococcus aureus.

Broadly, the inhibition is the relative decrease from the control value, in per cent.
